Assay results from ChEMBL document CHEMBL3526093, “Oxidative ipso substitution of 2,4-difluoro-benzylphthalazines: identification of a rare stable quinone methide and subsequent GSH conjugate” (Drug Metab Dispos, 2012).

Legend:
[1] = Half life under physiological conditions; format: ADME
Cytochrome P450 2C19 = Cytochrome P450 2C19 (Homo sapiens, UniProt P33261); test: Drug metabolism assessed as human CYP2C19-mediated quinone methide metabolite formation at 10 uM by LC/MS method; format: ADME; conditions: recombinant enzyme
Chain of Cytochrome P450 2C19 (P33261 whole entry): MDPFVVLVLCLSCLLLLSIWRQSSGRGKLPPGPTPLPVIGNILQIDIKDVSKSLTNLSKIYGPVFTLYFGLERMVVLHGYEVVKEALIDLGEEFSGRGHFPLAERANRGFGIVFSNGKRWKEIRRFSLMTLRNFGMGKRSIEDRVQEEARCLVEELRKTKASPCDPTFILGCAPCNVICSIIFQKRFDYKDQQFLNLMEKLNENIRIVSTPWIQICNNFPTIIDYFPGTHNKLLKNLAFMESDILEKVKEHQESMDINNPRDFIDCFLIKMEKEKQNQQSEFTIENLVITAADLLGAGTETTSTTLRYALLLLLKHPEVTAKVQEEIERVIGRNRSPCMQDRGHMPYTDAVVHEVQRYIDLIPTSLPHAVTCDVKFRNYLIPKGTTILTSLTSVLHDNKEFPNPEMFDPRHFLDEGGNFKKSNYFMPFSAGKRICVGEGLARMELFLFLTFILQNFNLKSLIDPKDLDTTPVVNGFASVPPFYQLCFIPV
Procedure, shortened: (§1)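 Recombinant human P450 Supersomes (100 pmol/ml enzyme) in 0.1 M KH2PO4 pH 7.4 with 5 mM MgCl2 and substrate, prewarmed 2 min at 37°C. NADPH (2 mM) started the reaction, with GSH (5 mM) added 3 min later. Controls lacked GSH or NADPH. Aliquots at 0, 0.5 and 1 h were stopped in ice-cold acetonitrile, spun, and supernatants run on LC/MSn.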

Cytochrome P450 2E1 = Cytochrome P450 2E1 (Homo sapiens, UniProt P05181); test: Drug metabolism assessed as human CYP2E1-mediated quinone methide metabolite formation at 10 uM by LC/MS method; format: ADME; conditions: recombinant enzyme; procedure, shortened: as §1
Chain of Cytochrome P450 2E1 (P05181 whole entry): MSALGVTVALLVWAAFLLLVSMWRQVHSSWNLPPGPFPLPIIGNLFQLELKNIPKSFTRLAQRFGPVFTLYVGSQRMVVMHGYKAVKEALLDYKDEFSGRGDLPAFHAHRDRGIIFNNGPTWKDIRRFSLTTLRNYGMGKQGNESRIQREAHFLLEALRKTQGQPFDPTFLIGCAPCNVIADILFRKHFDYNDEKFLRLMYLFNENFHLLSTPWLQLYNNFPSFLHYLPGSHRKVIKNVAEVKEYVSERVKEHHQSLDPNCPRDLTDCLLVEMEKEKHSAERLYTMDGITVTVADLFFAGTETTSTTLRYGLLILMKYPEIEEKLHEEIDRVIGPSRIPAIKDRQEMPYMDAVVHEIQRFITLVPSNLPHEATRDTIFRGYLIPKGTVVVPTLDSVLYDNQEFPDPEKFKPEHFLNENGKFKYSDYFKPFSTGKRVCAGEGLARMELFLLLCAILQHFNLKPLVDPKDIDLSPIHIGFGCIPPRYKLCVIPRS

[2] = Retention time of the compound by LC/MS method; format: physicochemical
Procedure, shortened: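 Reversed-phase C18 column (2.1 × 150 mm), 20 µl injection, 0.25 ml/min. A: 10 mM ammonium formate/0.1% formic acid in water. B: acetonitrile/0.1% formic acid. Gradient held at 10% B for 5 min, then to 90% B over 24 min, back to 10% B over 2 min, held 3 min (35 min run). Positive-ion electrospray detection.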

Cytochrome P450 2D6 = Cytochrome P450 2D6 (Homo sapiens, UniProt P10635); test: Drug metabolism assessed as human CYP2D6-mediated quinone methide metabolite formation at 10 uM by LC/MS method; format: ADME; conditions: recombinant enzyme; procedure, shortened: as §1
Chain of Cytochrome P450 2D6 (P10635 whole entry): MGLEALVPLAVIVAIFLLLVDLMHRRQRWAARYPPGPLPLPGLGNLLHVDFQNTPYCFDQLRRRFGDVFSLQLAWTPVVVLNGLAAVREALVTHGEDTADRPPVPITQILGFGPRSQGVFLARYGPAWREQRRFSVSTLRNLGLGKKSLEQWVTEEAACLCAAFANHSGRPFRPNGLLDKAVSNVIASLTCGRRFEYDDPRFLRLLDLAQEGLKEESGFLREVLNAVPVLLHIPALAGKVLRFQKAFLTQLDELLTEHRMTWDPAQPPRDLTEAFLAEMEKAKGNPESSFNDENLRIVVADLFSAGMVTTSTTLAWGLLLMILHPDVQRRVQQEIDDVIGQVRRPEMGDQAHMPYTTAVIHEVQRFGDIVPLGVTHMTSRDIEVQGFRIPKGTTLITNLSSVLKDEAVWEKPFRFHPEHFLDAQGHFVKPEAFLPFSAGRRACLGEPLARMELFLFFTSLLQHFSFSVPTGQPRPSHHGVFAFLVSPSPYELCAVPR

Cytochrome P450 2C9 = Cytochrome P450 2C9 (Homo sapiens, UniProt P11712); test: Drug metabolism assessed as human CYP2C9-mediated quinone methide metabolite formation at 10 uM by LC/MS method; format: ADME; conditions: recombinant enzyme; procedure, shortened: as §1
Chain of Cytochrome P450 2C9 (P11712 whole entry): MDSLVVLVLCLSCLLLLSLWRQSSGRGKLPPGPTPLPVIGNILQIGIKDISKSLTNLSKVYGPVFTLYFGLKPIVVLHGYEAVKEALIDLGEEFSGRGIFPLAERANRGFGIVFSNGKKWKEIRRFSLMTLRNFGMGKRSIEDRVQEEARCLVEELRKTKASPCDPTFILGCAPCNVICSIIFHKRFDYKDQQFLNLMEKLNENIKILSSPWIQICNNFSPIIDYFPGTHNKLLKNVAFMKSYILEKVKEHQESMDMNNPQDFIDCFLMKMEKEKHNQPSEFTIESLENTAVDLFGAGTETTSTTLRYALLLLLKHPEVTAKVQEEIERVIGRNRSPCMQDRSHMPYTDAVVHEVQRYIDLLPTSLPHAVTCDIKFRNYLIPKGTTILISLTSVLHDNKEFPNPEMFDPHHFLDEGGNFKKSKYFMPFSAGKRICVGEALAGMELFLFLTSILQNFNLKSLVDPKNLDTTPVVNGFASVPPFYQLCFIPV

Cytochrome P450 1A2 = molecular target: T1, Cytochrome P450 1A2 (Homo sapiens, UniProt P05177); test: Drug metabolism assessed as human CYP1A2-mediated quinone methide metabolite formation at 10 uM by LC/MS method; format: ADME; conditions: recombinant enzyme; procedure, shortened: as §1
T1 sequence (P05177 whole entry): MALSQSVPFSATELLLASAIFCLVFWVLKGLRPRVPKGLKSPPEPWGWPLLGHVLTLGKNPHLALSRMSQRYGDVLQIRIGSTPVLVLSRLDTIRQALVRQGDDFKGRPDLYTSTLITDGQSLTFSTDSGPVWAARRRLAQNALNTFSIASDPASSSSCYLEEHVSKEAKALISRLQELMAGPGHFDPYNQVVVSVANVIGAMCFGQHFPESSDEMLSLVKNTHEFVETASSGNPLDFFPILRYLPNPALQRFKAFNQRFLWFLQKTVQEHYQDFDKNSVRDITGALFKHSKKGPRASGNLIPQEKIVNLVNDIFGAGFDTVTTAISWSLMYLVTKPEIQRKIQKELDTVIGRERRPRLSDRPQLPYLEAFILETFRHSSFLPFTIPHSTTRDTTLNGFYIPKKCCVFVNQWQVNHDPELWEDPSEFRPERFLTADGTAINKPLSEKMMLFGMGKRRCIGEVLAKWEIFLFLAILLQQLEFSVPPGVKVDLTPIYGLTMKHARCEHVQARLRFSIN

Liver microsome [3] = test: Drug metabolism in human liver microsomes assessed as quinone methide metabolite formation at 10 uM by LC/MS method; format: ADME
Procedure, shortened: (§2)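 Pooled human liver microsomes (1 mg/ml protein) in 0.1 M KH2PO4 pH 7.4 with 5 mM MgCl2 and substrate, prewarmed 2 min at 37°C with shaking. Started with 2 mM NADPH, then 5 mM GSH added 3 min later. Controls omitted GSH or NADPH. Samples at 0, 0.5 and 1 h quenched in ice-cold acetonitrile, centrifuged, supernatant analysed by positive-ion ESI LC/MSn.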

Cytochrome P450 3A4 [4] = molecular target: T2, Cytochrome P450 3A4 (Homo sapiens, UniProt P08684); test: Drug metabolism assessed as human CYP3A4-mediated quinone methide metabolite formation at 10 uM by LC/MS method; format: ADME; conditions: recombinant enzyme; procedure, shortened: as §1
T2 sequence (P08684 whole entry): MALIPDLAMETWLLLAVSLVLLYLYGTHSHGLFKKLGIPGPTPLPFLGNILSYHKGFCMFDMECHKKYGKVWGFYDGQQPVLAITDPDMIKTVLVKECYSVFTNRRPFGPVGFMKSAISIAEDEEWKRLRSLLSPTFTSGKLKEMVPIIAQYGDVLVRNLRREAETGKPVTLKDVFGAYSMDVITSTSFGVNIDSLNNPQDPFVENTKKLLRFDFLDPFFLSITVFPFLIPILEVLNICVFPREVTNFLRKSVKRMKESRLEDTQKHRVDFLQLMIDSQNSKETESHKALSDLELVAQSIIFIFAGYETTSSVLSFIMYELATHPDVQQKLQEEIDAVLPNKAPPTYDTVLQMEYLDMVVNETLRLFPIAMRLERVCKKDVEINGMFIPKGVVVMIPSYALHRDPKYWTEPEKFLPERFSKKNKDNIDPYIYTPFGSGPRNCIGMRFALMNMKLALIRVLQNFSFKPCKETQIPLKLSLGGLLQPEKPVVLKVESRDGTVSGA

Liver microsome [5] = test: Drug level in human liver microsomes treated with 10 uM [2-(6-(4-(4-(2,4-difluorobenzyl)phthalazin-1-yl)piperazin-1-yl)pyridin-3-yl)propan-2-ol] by LC/MS method; format: ADME; procedure, shortened: as §2
Cytochrome P450 3A4 [6] = molecular target: T2, Cytochrome P450 3A4; test: Drug metabolism assessed as human CYP3A4-mediated compound formation using 10 uM [2-(6-(4-(4-(2,4-difluorobenzyl)phthalazin-1-yl)piperazin-1-yl)pyridin-3-yl)propan-2-ol] by LC/MS method; format: ADME; conditions: recombinant enzyme; procedure, shortened: as §1

Question: For `C/C=C(/C(=C1C=CC(=O)C=C1)c1ccc(OCCN(C)C)cc1)c1ccccc1`, which half-life [1] is on record?
Answer: Its half-life is 3 h.

Question: What does the source list for `CC(C)(O)c1ccc(N2CCN(c3nnc(Cc4ccc(F)cc4F)c4ccccc34)CC2)nc1`?
Answer: Drug metabolism (Cytochrome P450 2C19): metabolite_not_detected; Drug metabolism (Cytochrome P450 2E1): metabolite_not_detected; Retention_time [2]: 14.8 min; Drug metabolism (Cytochrome P450 2D6): metabolite_not_detected; Drug metabolism (Cytochrome P450 2C9): metabolite_not_detected; Drug metabolism (Cytochrome P450 1A2): metabolite_not_detected; Drug metabolism (Liver microsome [3]): metabolite_detected; Drug metabolism (Cytochrome P450 3A4 [4]): metabolite_detected

Question: Which results are given for `CC(C)(O)c1ccc(N2CCN(c3nnc(/C=C4\C=CC(=O)C=C4F)c4ccccc34)CC2)nc1`?
Answer: Retention_time [2]: 17.46 min; Drug metabolism (Liver microsome [5]): metabolite_detected; Drug metabolism (Cytochrome P450 3A4 [6]): metabolite_detected

Question: Which results are given for `CC(C)(O)c1ccc(N2CCN(c3nnc(Cc4cc(SC[C@H](NC(=O)CC[C@H](N)C(=O)O)C(=O)NCC(=O)O)c(O)cc4F)c4ccccc34)CC2)nc1`?
Answer: Retention_time [2]: 9.92 min; Drug metabolism (Liver microsome [5]): metabolite_detected; Drug metabolism (Cytochrome P450 3A4 [6]): metabolite_detected

Question: With `C/C=C(/C(=C1C=CC(=O)C=C1)c1ccccc1)c1ccccc1` as the molecule, how does the half-life [1] read?
Answer: The half-life was 4 h.
